Article PMC4793151 (Cell host & microbe, 2016)

Experiments:
[1] = tested on: FITC labeled H. pylori strain 17875/Leb; assay: In vitro inhibition of H. pylori adherence to human gastric mucosa sections; type: cell-based, Helicobacter pylori
Method in brief: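 FITC-labeled bacterial suspensions were mixed with N-acetylcysteine dilutions in SIA blocking buffer (0, 10, 20, 100 mg/mL) and incubated 1 hr at 37°C. They were then applied to human gastric mucosa tissue sections for 2 hr. Unbound cells were removed with PBS-Tween, and adherent bacteria were quantified digitally by microscopy relative to bacteria without NAC.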

[2] = tested on: FITC labeled H. pylori strain 17875/Leb; assay: In vitro detachment of adherent H. pylori from human gastric mucosa sections; type: cell-based, Helicobacter pylori
Method in brief: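 Human gastric mucosa tissue sections were first given FITC-labeled bacteria with no NAC for 2 hr, then washed in PBS-Tween. Bound bacteria were then exposed to N-acetylcysteine dilutions in SIA blocking buffer (10, 20, 100, 200 mg/mL) for 1 hr at 37°C. Slides were washed again in PBS-Tween and remaining adherent bacteria were quantified digitally by microscopy.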

[3] = tested on: H. pylori strain 17875/Leb; assay: RIA of 125I-labeled Le^b binding to bacterial cells exposed to reducing agent; type: cell-based, Helicobacter pylori; details: 20 mg/mL NAC
[4] = tested on: human gastric mucosa sections; assay: Pretreatment of gastric sections; type: cell-based; details: up to 200 mg/mL NAC
Method in brief: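 Human gastric mucosa sections were preincubated with N-acetylcysteine in SIA blocking buffer (0, 10, 20, 100, 200 mg/mL) for 2 hr at room temperature, then washed three times in PBS-Tween. FITC-labeled H. pylori 17875/Leb was applied for 2 hr and unbound cells were washed off with PBS-Tween. Bacterial binding was quantified digitally by microscopy.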

[5] = target: T1, BabA^AD CL2 disulfide bond (Helicobacter pylori, UniProt O52269); assay: Quantitative MS of tryptic digests: CL2 disulfide reduction; type: biochemical
T1 sequence (O52269 45-480): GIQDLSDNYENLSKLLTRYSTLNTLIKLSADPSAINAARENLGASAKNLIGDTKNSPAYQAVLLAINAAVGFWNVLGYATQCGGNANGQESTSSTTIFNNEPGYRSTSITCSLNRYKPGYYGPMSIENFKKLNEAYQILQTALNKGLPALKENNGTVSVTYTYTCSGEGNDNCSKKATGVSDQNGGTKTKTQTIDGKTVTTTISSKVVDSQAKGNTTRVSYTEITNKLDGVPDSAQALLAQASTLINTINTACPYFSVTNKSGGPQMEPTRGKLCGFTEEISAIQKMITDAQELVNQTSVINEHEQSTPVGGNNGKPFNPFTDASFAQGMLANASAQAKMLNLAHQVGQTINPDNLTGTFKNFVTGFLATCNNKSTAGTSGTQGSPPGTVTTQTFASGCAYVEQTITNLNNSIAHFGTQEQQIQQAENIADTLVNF

H. pylori = H. pylori infection of Le^b-expressing transgenic mice; type: in vivo; details: 2 week, 40 mg/day/animal in drinking water
[6] = tested on: H. pylori clinical isolates; assay: RIA of Le^b binding of clinical isolates preincubated with DTT; type: cell-based; details: Helicobacter pylori, read-out: EC50, DTT-susceptibility of Le^b-binding
BabA = details: ref Borén et al., 1993; cited from earlier work
BabA^AD;DL1-S831 [7] = assay: ITC of BabA^AD; type: binding, Helicobacter pylori
[8] = tested on: BabA CBD of Peruvian strain P436; assay: Monovalent binding affinity; parameters: species or system Helicobacter pylori; details: P436 versus 17875 BabA
Method in brief: (§1)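 BabA adhesin domain isoforms from strains A730 and P436, plus the strain 17875 reference domain, were expressed recombinantly in E. coli as outer-membrane- or periplasm-targeted proteins and purified by His-tag affinity. In vitro binding was measured by isothermal titration calorimetry: injection heats were integrated into a normalized binding isotherm.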

[9] = target: T2, BabA CBD of Alaskan strain A730 (Helicobacter pylori, UniProt O52269); assay: Monovalent binding affinity; details: for Kd: A730
T2 sequence (O52269 45-480): T1 sequence (O52269 45-480)
Method in brief: as §1

full-length BabA = target: T3, full-length BabA (Helicobacter pylori, UniProt O52269); assay: SPR of full-length BabA on Le^b-coated chip; type: binding
T3 sequence (O52269 21-741): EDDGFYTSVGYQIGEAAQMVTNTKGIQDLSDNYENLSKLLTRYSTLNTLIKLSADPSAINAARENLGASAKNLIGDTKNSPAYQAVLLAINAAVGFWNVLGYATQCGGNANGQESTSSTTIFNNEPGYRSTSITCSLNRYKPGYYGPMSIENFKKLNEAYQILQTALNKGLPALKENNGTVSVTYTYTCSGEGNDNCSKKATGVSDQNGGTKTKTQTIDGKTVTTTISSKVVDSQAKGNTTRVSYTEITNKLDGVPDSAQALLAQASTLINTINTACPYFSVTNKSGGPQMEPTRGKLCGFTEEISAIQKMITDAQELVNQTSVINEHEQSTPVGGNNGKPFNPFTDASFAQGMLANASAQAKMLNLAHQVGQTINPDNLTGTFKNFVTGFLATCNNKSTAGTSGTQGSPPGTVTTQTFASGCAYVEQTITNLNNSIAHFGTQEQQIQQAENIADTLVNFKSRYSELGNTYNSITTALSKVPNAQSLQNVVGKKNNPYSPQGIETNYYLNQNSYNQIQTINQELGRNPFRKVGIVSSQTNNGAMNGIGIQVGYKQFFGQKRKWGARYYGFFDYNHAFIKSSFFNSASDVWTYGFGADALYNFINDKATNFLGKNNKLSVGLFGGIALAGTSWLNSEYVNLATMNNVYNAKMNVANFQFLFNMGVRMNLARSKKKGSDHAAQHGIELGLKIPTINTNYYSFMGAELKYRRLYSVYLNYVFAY
Method in brief: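 Surface plasmon resonance on a chip carrying immobilized Leb. Full-length BabA was flowed over it at 500, 250, 125, 62.5, 31.3 and 15.7 nM. Raw sensorgrams were fitted to binding curves to derive Kd, the association rate constant ka and the dissociation rate constant kd, each reported with a ± spread.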

BabA^AD;DL1-S831 [10] = assay: SPR competition of BabA^AD; type: binding, Helicobacter pylori; details: 2-fold dilution series from 5 mM to 1 μM
[11] = target: T4, strain 17875 BabA adhesin domain (BabA^AD), residues 25-460 (Helicobacter pylori strain 17875, strain); assay: crystal structure
T4 chain: T1 sequence (O52269 45-480)

## CC(=O)N[C@@H](CS)C(=O)O [NAC, N-acetyl-L-cysteine]
[1]; 10 mg/mL NAC preincubation
  adherent bacteria: 14%
[1]; 20 mg/mL NAC preincubation
  adherent bacteria: less than 5%
[1]; 20 mg/mL NAC, bacteria preincubated
  inhibition of bacterial adherence: almost eliminated
[1]; Helicobacter pylori, read-out: inhibition of bacterial adherence
  inhibition at 10000 µg/mL: 86%
[2]; 10 mg/mL NAC on sections with bound bacteria
  bacterial detachment: undetectable
[2]; 20 mg/mL NAC on sections with bound bacteria
  bacterial detachment: 50%
[2]; 200 mg/mL NAC on sections with bound bacteria
  bacterial detachment: over 90%
[3]
  BabA-Le^b binding after incubation of bacteria: inactivated
[4]
  effect of section pretreatment on bacterial binding: did not affect bacterial binding
[5]
  EC50: 55100 µM
H. pylori
  fold lower neutrophil recruitment to the gastric mucosa: 13 fold
  fold reduction in H. pylori epithelial adherence: 2 fold

## O[C@@H](CS)[C@@H](O)CS (racemic) [DTT, dithiothreitol]
[6]
  EC50: 2000 to 10000 µM

## Le^b hexasaccharide
BabA
  fold stronger binding to Le^b versus type 1 H neoglycoconjugates: about 2 fold
BabA^AD;DL1-S831 [7]; Figures 7B and S7A
  Le^b binding of S831 DL1 graft: active
[8]
  fold loss in monovalent binding affinity: ~15 fold
[9]; A730 versus 17875 BabA
  fold loss in monovalent binding affinity: ~20 fold
full-length BabA
  association rate constant ka: 610000 ± 140000 M⁻¹ s⁻¹
full-length BabA; full-length protein
  Kd: 0.00039 µM
BabA^AD;DL1-S831 [10]
  suppression of binding to Le^b-coated SPR chip by soluble glycan: suppressed

## CC(=O)N[C@H]1[C@@H](O[C@H]2[C@@H](O)[C@@H](CO)O[C@@H](O[C@H]3[C@H](O)[C@@H](CO)O[C@@H](O[C@H]4[C@@H](O)[C@@H](CO)O[C@@H](O[C@H]5[C@H](O)[C@@H](O)C(O)O[C@@H]5CO)[C@@H]4O)[C@@H]3NC(C)=O)[C@@H]2O[C@@H]2O[C@@H](C)[C@@H](O)[C@@H](O)[C@@H]2O)O[C@H](CO)[C@H](O)[C@@H]1O (stereo partly shown) [A6-1, A type 1 hexasaccharide]
[9]
  Kd: 305 µM

## CC(=O)N[C@H]1[C@H](O[C@H]2[C@@H](O)[C@@H](CO)O[C@@H](O[C@H]3[C@H](O)[C@@H](O)C(O)O[C@@H]3CO)[C@@H]2O)O[C@H](CO)[C@@H](O[C@@H]2O[C@@H](C)[C@@H](O)[C@@H](O)[C@@H]2O)[C@@H]1O[C@@H]1O[C@H](CO)[C@H](O)[C@H](O[C@H]2O[C@H](CO)[C@H](O)[C@H](O)[C@H]2O)[C@H]1O[C@@H]1O[C@@H](C)[C@@H](O)[C@@H](O)[C@@H]1O (stereo partly shown) [BLe^b7]
BabA^AD;DL1-S831 [7]; titration
  ITC binding: no binding heat signal
[9]
  Kd: 93 µM

B1: Nb-ER14 (VHH)
VHH: QVQLQESGGGLVQPGGSLRLSCAASGSIYSLIAMGWYRQAPGKEHELVATISSGSTTYYADSVKGRFTISRDNAKNTLYLQMNSLKPEDTAMYYCAAYSDRLTDCSNCEADYWGQGTQVTVS
[11]
  binding result: binds

B2: Nb-ER19 (VHH)
VHH: QVQLQESGGGLVQPGGSLRLSCAASGSIFSGNVMGWYRQAPGKLREWVAAITPQGVPNYADSVKGRFTISRDNAKNMLYLQMSSLKPEDTALYYCNRLPNYRSWGQGTQVTVSS
[11]
  binding result: binds
